The nature of this data set: Toxicity liver stage against HepG2, at 10uM. Format: cell-based. Also noted: test concentration 10 uM, cell line HepG2-A16-CD81EGFP. The conditions noted are these: human, HepG2-A16-CD81EGFP cells; read-out: INHIBITION
Summed up:
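Uninfected HepG2-A16-CD81EGFP cells, 3 × 10^3 per well, 1536-well, plated on prespotted compound at 10 μM final, parasite-free screening media added to match infected plates; puromycin 10 μM positive, DMSO 0.5% negative; run in parallel with 48 h PbLuc assay at 37 °C, 5% CO2; viability by CellTiter-Glo luminescence, normalized to controls.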
As for `CC(C)(C)c1c[nH]c([C@@H]2COCCN2C2CCOCC2)n1`, the cytotoxicity at 10 µM is -5.8%.
For `CO[C@H]1COCCN(C(=O)c2ccno2)C1` the value was 2.42%.
Consider `O=C(NC[C@H]1C[C@@H]2CCN1C[C@@H]2CN1CCCCC1)c1ccco1`, for which the cytotoxicity at 10 µM is 7.32%.
With `CCN1CC(COc2ccccc2)Oc2ncccc2S1(=O)=O` (stereo unspecified), the cytotoxicity at 10 µM is -0.947%.
For `Cn1nnc2c(sc3nc(N4CCOCC4)c4c(c32)CCC4)c1=O` the value was -12.4%; for `COC(=O)CNC(=O)Cn1ccc2ccc(F)cc21`, -1.33%.
With `Cc1cc(S(=O)(=O)NCC(O)c2sccc2C)ccc1F` (stereo unspecified), the cytotoxicity at 10 µM was -1.81%.
For `CC(C)NC(=O)N1CCOC2(CCNCC2)C1` the value was -2.69%; for `NCC1[C@H]2CN(Cc3cccc(Cl)c3)C[C@@H]12` (stereo partly specified), -9.17%; for `O=S(=O)(C1CC1)N1CCc2ncnc(-c3ccsc3)c2CC1`, 4.8%.
The value for `CC(C)NC(=O)N1CCOC2(CCCN(c3cccc(C#N)c3)C2)C1` (stereo unspecified) was 11.8%; that for `CS(=O)(=O)N1CCN(C(=O)c2cccc(Cl)c2)CC2(CNC(=O)C2)C1` (stereo unspecified) was 6.86%; that for `NC(=O)C1CCN(C(=O)c2ccc(Cn3cc(Br)cn3)cc2)CC1` was -6.24%.
Regarding `Cc1nc(-c2cccc(Cl)c2)n(CC(=O)NCC2CCCO2)c(=O)c1C` (stereo unspecified), the cytotoxicity at 10 µM was -7.04%.
Consider `O=C(Cn1ccnc1)N1CC[C@H](Oc2cccc(F)c2)[C@@H](O)CC1`, for which the cytotoxicity at 10 µM was -0.59%.
As for `CC(=O)N1CCC(Cc2cccc(-c3ccnn3C)n2)CC1`, the cytotoxicity at 10 µM worked out at 6.3%.
The value for `OCCN1CCC(Cc2nccs2)CC1` was 5.97%; that for `Cc1cc(-c2cc(N)c(=O)n(CC(=O)NC3CCCCC3)n2)c(C)o1` was 6.79%.
Regarding `O=C(c1noc2c1CCCC2)N1CCCC(c2nccs2)C1` (stereo unspecified), the cytotoxicity at 10 µM was -2.66%.
In the case of `Cc1ccc(N(CCC#N)C(=O)CCc2cscn2)cc1C`, the cytotoxicity at 10 µM stood at 6.36%.
For `CC(C(=O)N1CCCC1)N1CCN(c2ncc(Cl)cn2)CC1` (stereo unspecified) the value was -3.34%; for `O=C(COc1ccc(Br)cc1F)Nc1cn[nH]c1`, -24.1%.
In the case of `NC(=O)C1CCCN1CCCc1ccc(C(F)(F)F)cc1` (stereo unspecified), the cytotoxicity at 10 µM stood at 0.936%.
`O=C1CN(c2ccc(CNC(=O)Nc3nccs3)cc2)CCN1`: the cytotoxicity at 10 µM worked out at 1.93%.
Take `CCS(=O)(=O)CC(=O)N1CCCC1c1noc(C2CC2)n1` (stereo unspecified): the cytotoxicity at 10 µM was -12.9%.
As for `CN(C)C(=O)CCCn1ccc(NC(=O)NCc2cccc(F)c2)n1`, the cytotoxicity at 10 µM amounted to 6.85%.
Regarding `CCc1nc(CN2CCCN(CC(=O)N3CCOCC3)CC2)no1`, the cytotoxicity at 10 µM was -10.2%.
Turning to `CNc1cc(N2CCCC2CNCc2cccc(C#N)c2)ncn1` (stereo unspecified), the cytotoxicity at 10 µM is -10.7%.
Take `CCc1nnc2n1CCN(C(=O)c1cnc(C3CC3)s1)C2`: the cytotoxicity at 10 µM came to 9.21%.
The value for `CC(C)N(C)CC(=O)NCC(O)c1cc2ccccc2s1` (stereo unspecified) was -3.91%; that for `Cc1cc(CN(CCO)c2ccc(Br)cc2)on1` was 1.78%.
The value for `COC(=O)c1ccc(CCn2cnc(C#N)n2)cc1` was -3.15%.
The value for `CCC1COCCN1C(=O)NCc1nccn1CCc1ccccc1` (stereo unspecified) was 4.42%; that for `CC(=O)NC1CCCN(C(=O)CNc2cccc(C)c2Cl)C1` (stereo unspecified) was -4.69%.
Consider `NC(=O)CCNC(=O)NCC1(c2ccccc2Cl)CCC1`, for which the cytotoxicity at 10 µM was -53.1%.
For `COc1cccc(CN(C)C(=O)CN2CCN(CCO)CC2)c1` the value was 12.3%; for `O=C(O)C1(n2ccnc2)CCN(Cc2ccc3occc3c2)CC1`, -4.31%.
For `Cn1ccnc1CN1CCN(Cc2ccncc2)[C@@H]2CS(=O)(=O)C[C@@H]21` the value was 1.5%; for `Cc1cc(CN2CCN(CC3CC3)[C@@H]3CS(=O)(=O)C[C@@H]32)cc(C)c1O`, 2.78%; for `OC1(CN2CCCC2)CCCN(c2ncnc3[nH]cnc23)C1` (stereo unspecified), 11.3%.
As to `O=C(c1cccc(-n2cccn2)c1)N1CCCOC(CN2CCCC2)C1` (stereo unspecified), the cytotoxicity at 10 µM is -7.33%.
For the compound `Cc1cc(NC(=O)Cn2ccc(-c3ccc4c(c3)OCO4)n2)n(C)n1`, the cytotoxicity at 10 µM is 6.28%.
For `NC(=O)CCNC(=O)C1(N2CCCCC2)Cc2ccccc2C1` the value was -8.56%.
The value for `Cn1cc(C(=O)N2CCC(c3ncc[nH]3)CC2)cn1` was -5.42%; that for `Cc1c(CN2CCC(C(=O)O)(n3cccn3)CC2)oc2ccccc12` was -2.67%; that for `CCN1CCC2(CCC1=O)CN(c1nccc(N)n1)CCN2C` (stereo unspecified) was 0.562%.
For `O=C(O)c1cnc(N2CC[C@H](N3CCOCC3)[C@H](CCCO)C2)c(Cl)c1` the value was 4.6%; for `Cc1c(CN(C)c2cc(C3CCCNC3)ncn2)[nH]c2ccccc12` (stereo unspecified), 1.99%; for `CCCc1nc(C(=O)N(C)Cc2cnn(-c3cccc(OC)c3)c2)cs1`, 6.39%.
Regarding `COc1cc2c(cc1CN1CCCCC1CN1CCOCC1)CCC2` (stereo unspecified), the cytotoxicity at 10 µM was -4.57%.
For `CCc1ccc(S(=O)(=O)Nc2cc(C(=O)O)ccc2F)s1` the value was -8.27%; for `N#CCCN(C(=O)CN1CCCC1c1cccs1)c1ccccc1F` (stereo unspecified), -9.1%.
In the case of `CN(Cc1ccc2c(c1)OCO2)Cc1nc2c(cnn2C)c(=O)[nH]1`, the cytotoxicity at 10 µM is -3.63%.
The value for `O=C(NCC1CC1)N1CCN(Cc2ccc3c(c2)OCCO3)CC1` was -4.3%; that for `O=C(CN1CC(n2cccn2)C1)NCCc1c[nH]c2ccccc12` was -4.74%.
For `Cc1cccc(N2CCN(C(=O)Nc3cnn(CC(N)=O)c3)CC2)c1` the value was -8.31%; for `Cc1noc2ncc(C(=O)NCC3CCN(C(C)C)C3)cc12` (stereo unspecified), -12.4%; for `CCn1cc(NC(=O)NCC(c2cccs2)N(C)C)cn1` (stereo unspecified), -2.66%.
For `CCc1nc2n(n1)CC(NCC(=O)Nc1cc(C)on1)CC2` (stereo unspecified) the value was -7.21%.
As to `CN(C)c1ccc(NC(=O)NCc2ccccn2)cn1`, the cytotoxicity at 10 µM is -3.34%.
Consider `Cn1cc(CN2C[C@@H]3COC[C@]3(C(=O)NCc3ccccn3)C2)cn1`, for which the cytotoxicity at 10 µM was -1.07%.
For `Cc1ccc(CN2CCc3c(CN(C)C)n[nH]c3C2)s1` the value was 1.93%; for `CC(C)n1cnc2c1C(C(=O)N1CCCC1)N(CC1CC1)CC2` (stereo unspecified), 6.59%; for `COC1COC2(CCN(CC3CCOCC3)CC2)C1` (stereo unspecified), -110%.
For `c1cncc(OCC2CC3(CCN(CC4CC4)CC3)CO2)c1` (stereo unspecified), the cytotoxicity at 10 µM was 4.95%.
For `Cn1nccc1-c1ncc2c(c1C(=O)O)CCN(Cc1cccnc1)C2` the value was 8.07%.
The value for `O=C(NCCc1ccccn1)[C@@]12CCO[C@@H]1CCN(C1CCC1)C2` was 8.03%.
The value for `COCC1Cn2nnc(-c3cnn(C)c3)c2CN1Cc1ccoc1` (stereo unspecified) was 6.44%.
Consider `CCN1CC[C@]2(CN(Cc3nccs3)C[C@H]2c2ccccc2)C1=O`, for which the cytotoxicity at 10 µM was determined as 4.89%.
On to `COCCN1C[C@@H](C)[C@@]2(COCCN(C(=O)c3ccno3)C2)C1`, for which the cytotoxicity at 10 µM was 7.4%.
For `O=C(CSc1nc2n[nH]cc2c(=O)n1-c1ccccc1)N1CCOCC1` the value was -8.21%.

The values are drawn from ChEMBL document CHEMBL4513216, “Probing the Open Global Health Chemical Diversity Library for Multistage-Active Starting Points for Next-Generation Antimalarials” (ACS Infect Dis, 2020).
